Measurements taken from ChEMBL document CHEMBL5316281, “Trojan Horse Siderophore Conjugates Induce Pseudomonas aeruginosa Suicide and Qualify the TonB Protein as a Novel Antibiotic Target” (2023).
Calls of active or inactive are those of the source. The rule behind the calls is not given here. Where a SMILES comes first, the peptide text is derived from it. The star is where a group is joined. X1 = O=C(COCC(=O)*)NCCOCCOCCOCCOCCOCCOCCOCCOCCn1cc(CCCC(=O)Nc2c(CNC(=O)c3cccc(O)c3O)cc(CNC(=O)c3cccc(O)c3O)cc2CNC(=O)c2cccc(O)c2O)nn1

What was measured:
Pseudomonas aeruginosa [1] = test: Antimicrobial activity against Pseudomonas aeruginosa harboring deltapvdF-deltapchA mutant assessed as effect on pirA transcription level at 10 uM incubated for 8 hrs in presence of iron-depleted CAA medium by qRT-PCR analysis; format: functional, organism-based
Procedure, shortened: (§1)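 Cells grown in CAA medium for 8 h at 30 °C with vigorous shaking, with or without 10 μM compound; 2.5 x 10⁸ cells stabilized in two volumes RNAprotect; RNA processed per earlier protocol; RT-qPCR with primer efficiencies from serially diluted genomic DNA; double ΔCT analysis.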

Pseudomonas aeruginosa [2] = test: Antimicrobial activity against Pseudomonas aeruginosa harboring deltapvdF-deltapchA mutant assessed as inhibition of bacterial growth by measuring minimal inhibitory concentration incubated for 24 hrs in presence of iron-depleted CAA medium; format: functional
Pseudomonas aeruginosa [3] = test: Antimicrobial activity against Pseudomonas aeruginosa harboring deltapvdF-deltapchA mutant with PfeA deletion assessed as reduction of bacterial growth at 10 uM by growth kinetic assay; format: functional, organism-based
Procedure, shortened: (§2)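 Overnight LB culture washed, regrown in CAA at 30 °C, washed, resuspended in CAA at OD600 0.02; fresh sterile-filtered aqueous compound added to 10 µM final; OD600 read in plate reader for 48 h at 30 °C with regular agitation.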

Pseudomonas aeruginosa [4] = test: Antimicrobial activity against Pseudomonas aeruginosa harboring deltapvdF-deltapchA mutant assessed as decrease in fptA transcription level at 10 uM incubated for 8 hrs in presence of iron-depleted CAA medium by qRT-PCR analysis; format: functional, organism-based; procedure, shortened: as §1
Pseudomonas aeruginosa [5] = test: Antimicrobial activity against Pseudomonas aeruginosa PAO1 assessed as inhibition of bacterial growth in presence of iron-depleted CAA medium; format: functional, organism-based
Pseudomonas aeruginosa [6] = test: Antimicrobial activity against Pseudomonas aeruginosa harboring deltapvdF-deltapchA mutant with PirA deletion assessed as reduction of bacterial growth at 10 uM by growth kinetic assay; format: functional, organism-based; procedure, shortened: as §2
Pseudomonas aeruginosa [7] = test: Antimicrobial activity against Pseudomonas aeruginosa PAO1 assessed as fold increase in pfeA transcription level at 10 uM incubated for 8 hrs in presence of iron-depleted CAA medium by qRT-PCR analysis; format: functional; procedure, shortened: as §1
Pseudomonas aeruginosa [8] = test: Antimicrobial activity against Pseudomonas aeruginosa harboring deltapvdF-deltapchA mutant assessed as inhibition of bacterial growth by measuring minimal inhibitory concentration incubated for 48 hrs in presence of iron-depleted CAA medium; format: functional
Pseudomonas aeruginosa [9] = test: Antimicrobial activity against Pseudomonas aeruginosa harboring deltapvdF-deltapchA mutant with PirA-PfeA dual deletion assessed as reduction of bacterial growth at 10 uM by growth kinetic assay; format: functional, organism-based; procedure, shortened: as §2
Pseudomonas aeruginosa [10] = test: Antimicrobial activity against Pseudomonas aeruginosa harboring deltapvdF-deltapchA mutant assessed as increase in pfeA transcription level at 10 uM incubated for 8 hrs in presence of iron-depleted CAA medium by qRT-PCR analysis; format: functional, organism-based; procedure, shortened: as §1

Compound	Activity (Pseudomonas aeruginosa [1])	MIC (Pseudomonas aeruginosa [2]) [µM]	Activity (Pseudomonas aeruginosa [3])	Activity (Pseudomonas aeruginosa [4])	Activity (Pseudomonas aeruginosa [5])	Activity (Pseudomonas aeruginosa [6])	fold change (FC) (Pseudomonas aeruginosa [7])	MIC (Pseudomonas aeruginosa [8]) [µM]	Activity (Pseudomonas aeruginosa [9])	Activity (Pseudomonas aeruginosa [10])
C#CCNC(=O)CN1CCN(CC(=O)NCCNC(=O)c2cccc(O)c2O)CCN(CC(=O)NCCNC(=O)c2cccc(O)c2O)CCN(CC(=O)NCCNC(=O)c2cccc(O)c2O)CC1	inactive	64	inactive	Active	inactive	Active	2	64	–	–
CC[C@H](C)[C@H](NC(=O)[C@H](CCSC)NC(=O)[C@@H](NC(=O)[C@H](C)NC(=O)CNC(=O)[C@H](CC(C)C)NC(=O)[C@H](CC(=O)O)NC(=O)[C@@H](NC(=O)[C@H](CO)NC(=O)[C@H](CO)NC(=O)[C@@H](N)CC(=O)O)C(C)C)[C@@H](C)O)C(=O)N[C@H](C(=O)N[C@@H](CO)C(=O)N[C@@H](CC(N)=O)C(=O)N[C@@H](CCC(N)=O)C(=O)N[C@@H](CC(C)C)C(=O)NCC(=O)N[C@H](C(=O)N[C@H](C(=O)N[C@@H](CCCCNC(=O)COCC(=O)NCCOCCOCCOCCOCCOCCOCCOCCOCCn1cc(CCCC(=O)Nc2c(CNC(=O)c3cccc(O)c3O)cc(CNC(=O)c3cccc(O)c3O)cc2CNC(=O)c2cccc(O)c2O)nn1)C(N)=O)[C@@H](C)CC)[C@@H](C)O)[C@@H](C)O (H-DSSVDLGATMITSNQLGTIK(X1)-NH2)	inactive	> 64	Active	Active	inactive	inactive	–	> 64	Active	Active
CC[C@H](C)[C@H](NC(=O)[C@H](CC(C)C)NC(=O)[C@@H](N)CO)C(=O)N[C@@H](CCCNC(=N)N)C(=O)N[C@H](C(=O)N[C@@H](CO)C(=O)N[C@@H](CCC(N)=O)C(=O)N[C@@H](CC(=O)O)C(=O)N[C@@H](CC(=O)O)C(=O)N[C@@H](CC(C)C)C(=O)N[C@H](C(=O)N[C@@H](CCC(N)=O)C(=O)N[C@@H](CCSC)C(=O)N[C@@H](CO)C(=O)N1CCC[C@H]1C(=O)N[C@@H](CO)C(=O)N[C@H](C(=O)N[C@H](C(=O)N[C@@H](CO)C(=O)N[C@@H](C)C(=O)N[C@@H](C)C(=O)N[C@@H](CCCNC(=N)N)C(=O)N1CCC[C@H]1C(=O)N[C@@H](CCCCNC(=O)COCC(=O)NCCOCCOCCOCCOCCOCCOCCOCCOCCn1cc(CCCC(=O)Nc2c(CNC(=O)c3cccc(O)c3O)cc(CNC(=O)c3cccc(O)c3O)cc2CNC(=O)c2cccc(O)c2O)nn1)C(N)=O)[C@@H](C)CC)C(C)C)C(C)C)C(C)C (H-SLIRVSQDDLVQMSPSVISAARPK(X1)-NH2)	–	> 64	Active	–	inactive	inactive	–	> 64	Active	–
CC[C@H](C)[C@H](NC(=O)[C@H](CCSC)NC(=O)[C@@H](NC(=O)[C@H](C)NC(=O)CNC(=O)[C@H](CC(C)C)NC(=O)[C@H](CC(=O)O)NC(=O)[C@@H](NC(=O)[C@H](CO)NC(=O)[C@H](CO)NC(=O)[C@H](CC(=O)O)NC(=O)COCC(=O)NCCOCCOCCOCCOCCOCCOCCOCCOCCn1cc(CCCC(=O)Nc2c(CNC(=O)c3cccc(O)c3O)cc(CNC(=O)c3cccc(O)c3O)cc2CNC(=O)c2cccc(O)c2O)nn1)C(C)C)[C@@H](C)O)C(=O)N[C@H](C(=O)N[C@@H](CO)C(=O)N[C@@H](CC(N)=O)C(=O)N[C@@H](CCC(N)=O)C(=O)N[C@@H](CC(C)C)C(=O)NCC(=O)N[C@H](C(=O)N[C@H](C(=O)N[C@@H](CCCCN)C(N)=O)[C@@H](C)CC)[C@@H](C)O)[C@@H](C)O (X1-DSSVDLGATMITSNQLGTIK-NH2)	inactive	> 64	Active	Active	inactive	inactive	–	> 64	Active	Active
CC[C@H](C)[C@H](NC(=O)[C@H](CC(C)C)NC(=O)[C@H](CO)NC(=O)COCC(=O)NCCOCCOCCOCCOCCOCCOCCOCCOCCn1cc(CCCC(=O)Nc2c(CNC(=O)c3cccc(O)c3O)cc(CNC(=O)c3cccc(O)c3O)cc2CNC(=O)c2cccc(O)c2O)nn1)C(=O)N[C@@H](CCCNC(=N)N)C(=O)N[C@H](C(=O)N[C@@H](CO)C(=O)N[C@@H](CCC(N)=O)C(=O)N[C@@H](CC(=O)O)C(=O)N[C@@H](CC(=O)O)C(=O)N[C@@H](CC(C)C)C(=O)N[C@H](C(=O)N[C@@H](CCC(N)=O)C(=O)N[C@@H](CCSC)C(=O)N[C@@H](CO)C(=O)N1CCC[C@H]1C(=O)N[C@@H](CO)C(=O)N[C@H](C(=O)N[C@H](C(=O)N[C@@H](CO)C(=O)N[C@@H](C)C(=O)N[C@@H](C)C(=O)N[C@@H](CCCNC(=N)N)C(=O)N1CCC[C@H]1C(=O)N[C@@H](CCCCN)C(N)=O)[C@@H](C)CC)C(C)C)C(C)C)C(C)C (X1-SLIRVSQDDLVQMSPSVISAARPK-NH2)	–	> 64	Active	–	inactive	inactive	–	> 64	Active	–
CC[C@H](C)[C@H](NC(=O)[C@@H](NC(=O)COCC(=O)NCCOCCOCCOCCOCCOCCOCCOCCOCCn1cc(CCCC(=O)Nc2c(CNC(=O)c3cccc(O)c3O)cc(CNC(=O)c3cccc(O)c3O)cc2CNC(=O)c2cccc(O)c2O)nn1)C(C)C)C(=O)N[C@@H](CCC(=O)O)C(=O)N[C@@H](CC(C)C)C(=O)NCC(=O)N[C@@H](CCC(=O)O)C(=O)N[C@@H](CCC(N)=O)C(=O)N[C@H](C(=O)N[C@H](C(=O)N[C@H](C(=O)N[C@@H](C)C(=O)N[C@H](C(=O)N[C@@H](C)C(=O)N[C@@H](CCC(N)=O)C(=O)N[C@@H](CCC(=O)O)C(=O)N[C@@H](CCC(=O)O)C(=O)N[C@H](C(=O)N[C@@H](CCCCN)C(=O)N[C@@H](CCC(N)=O)C(=O)N[C@@H](CCCCN)C(N)=O)[C@@H](C)O)[C@@H](C)O)C(C)C)C(C)C)[C@@H](C)O (X1-VIELGEQTVVATAQEETKQK-NH2)	–	> 64	Active	–	inactive	inactive	–	> 64	Active	–
H-DSSVDLGATMITSNQLGTIK-NH2	inactive	–	inactive	Active	inactive	inactive	–	–	inactive	inactive
H-SLIRVSQDDLVQMSPSVISAARPK-NH2	inactive	–	inactive	Active	inactive	inactive	–	–	inactive	inactive
H-VIELGEQTVVATAQEETKQK-NH2	inactive	–	inactive	Active	inactive	inactive	–	–	inactive	inactive
